Tests used:
Echovirus E9 = assay: Antiviral activity against Echovirus 9 in human MRC5 cells; assay type: functional
Procedure, shortened: (§1)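 MTS-based CPE reduction assay. Confluent cell monolayers were infected with 100 CCID50 of virus and left 2 h at 37 °C for adsorption, then the inoculum was removed and serial compound dilutions were added. MTS/PMS was added for 2 h and OD was read at 498 nm. EC50 was derived from %CPE relative to uninfected and infected untreated controls.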

Echovirus E11 = assay: Antiviral activity against Echovirus 11 in human MRC5 cells; assay type: functional; procedure, shortened: as §1
Coxsackievirus A24 = assay: Antiviral activity against Coxsackievirus A24 in human MRC5 cells; assay type: functional
Procedure, shortened: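 MTS-based CPE-reduction assay. Confluent monolayers were infected with 100 CCID50 of virus and adsorbed for 2 h at 37 °C; virus was then removed and serial compound dilutions added. Cultures were incubated 3 days at 37 °C until complete CPE in the untreated virus control. After MTS/PMS for 2 h, OD was read at 498 nm, %CPE calculated against uninfected and infected-untreated controls, and EC50 derived.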

enterovirus D68 = assay: Antiviral activity against Enterovirus 68 in human MRC5 cells; assay type: functional; procedure, shortened: as §1
Coxsackievirus B3 = assay: Antiviral activity against Coxsackievirus B3 assessed as reduction of virus-induced cytopathogenicity after 3 days by MTS assay; assay type: functional, organism-based; conditions: Enterovirus B, 72 h; procedure, shortened: as §1
Coxsackievirus B2 = assay: Antiviral activity against Coxsackievirus B2 in african green monkey Vero cells; assay type: functional; procedure, shortened: as §1
Coxsackievirus B5 = assay: Antiviral activity against Coxsackievirus B5 in african green monkey Vero cells; assay type: functional; procedure, shortened: as §1
Coxsackievirus B6 = assay: Antiviral activity against Coxsackievirus B6 in african green monkey Vero cells; assay type: functional; procedure, shortened: as §1
Coxsackievirus B4 = assay: Antiviral activity against Coxsackievirus B4 in african green monkey Vero cells; assay type: functional; procedure, shortened: as §1
Coxsackievirus B1 = assay: Antiviral activity against Coxsackievirus B1 in african green monkey Vero cells; assay type: functional; procedure, shortened: as §1

## N#Cc1cc([N+](=O)[O-])ccc1Oc1ccc([N+](=O)[O-])cc1
Echovirus E9
  Activity: >350 µM
Echovirus E11
  Activity: >350 µM
Coxsackievirus A24
  Activity: >350 µM
Enterovirus D68
  Activity: >350 µM
Coxsackievirus B3
  IC50: 3.3 µM

## COc1ccc(Oc2ccc([N+](=O)[O-])cc2C#N)cc1
Coxsackievirus B3
  IC50: 46 µM

## N#Cc1cc([N+](=O)[O-])ccc1Oc1cccc(I)c1
Coxsackievirus B3
  IC50: 5.7 µM

## Cc1ccc(Oc2ccc([N+](=O)[O-])cc2C#N)cc1
Coxsackievirus B3
  IC50: 6.2 µM

## N#Cc1cc([N+](=O)[O-])ccc1Oc1ccc(Cl)c(Cl)c1Cl
Coxsackievirus B3
  IC50: > 146 µM

## CSc1ccc(Oc2ccc([N+](=O)[O-])cc2C#N)cc1
Coxsackievirus B3
  IC50: 93 µM

## C[S+]([O-])c1ccc(Oc2ccc([N+](=O)[O-])cc2C#N)cc1 (stereo not given)
Coxsackievirus B3
  IC50: 205 µM

## N#Cc1cc([N+](=O)[O-])ccc1Oc1ccc(Br)cc1Br
Coxsackievirus B3
  IC50: 6.2 µM

## N#Cc1cc([N+](=O)[O-])ccc1Oc1ccccc1Br
Coxsackievirus B3
  IC50: > 143 µM

## N#Cc1cc([N+](=O)[O-])ccc1Oc1ccc(Cl)cc1Br
Coxsackievirus B3
  IC50: 3.7 µM

## N#Cc1cc([N+](=O)[O-])ccc1Oc1ccccc1Cl
Coxsackievirus B2
  Activity: 6.2 µM
Echovirus E9
  Activity: 35 µM
Coxsackievirus B5
  Activity: 3.1 µM
Echovirus E11
  Activity: 35 µM
Coxsackievirus A24
  Activity: 23 µM
Coxsackievirus B6
  Activity: 8.1 µM
Coxsackievirus B4
  Activity: 14 µM
Enterovirus D68
  Activity: 22 µM
Coxsackievirus B3
  IC50: 6.9 µM
Coxsackievirus B1
  Activity: 5.6 µM

## CC(=O)Nc1ccc(Oc2ccc([N+](=O)[O-])cc2C#N)cc1
Coxsackievirus B3
  IC50: > 336 µM

## N#Cc1cc([N+](=O)[O-])ccc1Oc1cccc(Br)c1
Coxsackievirus B3
  IC50: 5 µM

## N#Cc1cc([N+](=O)[O-])ccc1Oc1cccc([N+](=O)[O-])c1
Coxsackievirus B3
  IC50: 38 µM

## COc1cccc(Oc2ccc([N+](=O)[O-])cc2C#N)c1
Coxsackievirus B3
  IC50: 12 µM

## CC(C)c1cccc(Oc2ccc([N+](=O)[O-])cc2C#N)c1
Coxsackievirus B3
  IC50: 40 µM

## CC(=O)c1ccc(Oc2ccc([N+](=O)[O-])cc2C#N)cc1
Coxsackievirus B3
  IC50: 35 µM

## N#Cc1cc([N+](=O)[O-])ccc1Oc1ccc(Cl)cc1N
Coxsackievirus B3
  IC50: > 53 µM

## Cc1cc(Oc2ccc([N+](=O)[O-])cc2C#N)ccc1[N+](=O)[O-]
Coxsackievirus B3
  IC50: 11 µM

## CC(=O)c1cccc(Oc2ccc([N+](=O)[O-])cc2C#N)c1
Coxsackievirus B3
  IC50: 57 µM

## N#Cc1cc([N+](=O)[O-])ccc1Oc1cccc(Cl)c1Cl
Coxsackievirus B2
  Activity: 8.6 µM
Echovirus E9
  Activity: >323 µM
Coxsackievirus B5
  Activity: 4.8 µM
Echovirus E11
  Activity: >323 µM
Coxsackievirus A24
  Activity: >309 µM
Coxsackievirus B6
  Activity: 10 µM
Coxsackievirus B4
  Activity: 17 µM
Enterovirus D68
  Activity: >323 µM
Coxsackievirus B3
  IC50: 4.9 µM
Coxsackievirus B1
  Activity: 3.3 µM

## N#Cc1cc([N+](=O)[O-])ccc1Oc1ccc(Cl)cc1
Echovirus E9
  Activity: >364 µM
Echovirus E11
  Activity: >364 µM
Enterovirus D68
  Activity: >364 µM
Coxsackievirus B3
  IC50: 5 µM

## N#Cc1cc([N+](=O)[O-])ccc1Oc1cc(Cl)c(Cl)cc1Cl
Coxsackievirus B3
  IC50: 59 µM

## N#Cc1cc([N+](=O)[O-])ccc1Oc1ccc(I)cc1
Coxsackievirus B3
  IC50: 5.7 µM

## N#Cc1ccccc1Oc1ccc([N+](=O)[O-])cc1C#N
Coxsackievirus B3
  IC50: 11 µM

## Cc1cccc(Oc2ccc([N+](=O)[O-])cc2C#N)c1
Coxsackievirus B2
  Activity: 11 µM
Echovirus E9
  Activity: >393 µM
Coxsackievirus B5
  Activity: 13 µM
Echovirus E11
  Activity: >393 µM
Coxsackievirus A24
  Activity: 19 µM
Coxsackievirus B6
  Activity: 22 µM
Coxsackievirus B4
  Activity: 22 µM
Enterovirus D68
  Activity: 76 µM
Coxsackievirus B3
  IC50: 6.4 µM
Coxsackievirus B1
  Activity: 8.9 µM

## N#Cc1cc([N+](=O)[O-])ccc1Oc1ccc([N+](=O)[O-])cc1Cl
Coxsackievirus B3
  IC50: 39 µM

## Cc1ccc(Oc2ccc([N+](=O)[O-])cc2C#N)cc1C
Coxsackievirus B3
  IC50: 99 µM

## CC(=O)Nc1cccc(Oc2ccc([N+](=O)[O-])cc2C#N)c1
Coxsackievirus B3
  IC50: 121 µM

## Cc1cc(Oc2ccc([N+](=O)[O-])cc2C#N)ccc1Br
Coxsackievirus B3
  IC50: 2.6 µM

## COc1ccccc1Oc1ccc([N+](=O)[O-])cc1C#N
Coxsackievirus B3
  IC50: 54 µM

## N#Cc1cc([N+](=O)[O-])ccc1Oc1ccc(Br)cc1Cl
Coxsackievirus B3
  IC50: 3.7 µM

## CCc1cc(Oc2ccc([N+](=O)[O-])cc2C#N)ccc1Cl
Coxsackievirus B3
  IC50: > 330 µM

## Cc1cc(Oc2ccc([N+](=O)[O-])cc2C#N)ccc1Cl
Coxsackievirus B2
  Activity: 5.2 µM
Echovirus E9
  Activity: >346 µM
Coxsackievirus B5
  Activity: 2.1 µM
Echovirus E11
  Activity: >346 µM
Coxsackievirus A24
  Activity: 234 µM
Coxsackievirus B6
  Activity: >346 µM
Coxsackievirus B4
  Activity: >346 µM
Enterovirus D68
  Activity: >346 µM
Coxsackievirus B3
  IC50: 2 µM
Coxsackievirus B1
  Activity: 4.8 µM

## Cc1cc(Cl)ccc1Oc1ccc([N+](=O)[O-])cc1C#N
Coxsackievirus B3
  IC50: 11 µM

## N#Cc1cc([N+](=O)[O-])ccc1Oc1cccc(NC(N)=S)c1
Coxsackievirus B3
  IC50: 234 µM

## N#Cc1cc([N+](=O)[O-])ccc1Oc1ccc(N)c([N+](=O)[O-])c1
Coxsackievirus B3
  IC50: 10 µM

## N#Cc1cc([N+](=O)[O-])ccc1Oc1ccc(Cl)c(Cl)c1
Coxsackievirus B2
  Activity: 15 µM
Echovirus E9
  Activity: >324 µM
Coxsackievirus B5
  Activity: 18 µM
Echovirus E11
  Activity: 6.7 µM
Coxsackievirus A24
  Activity: 1.8 µM
Coxsackievirus B6
  Activity: 12 µM
Coxsackievirus B4
  Activity: 17 µM
Enterovirus D68
  Activity: 12 µM
Coxsackievirus B3
  IC50: 6.5 µM
Coxsackievirus B1
  Activity: 15 µM

## N#Cc1cc([N+](=O)[O-])ccc1Oc1ccc(Br)cc1
Coxsackievirus B3
  IC50: 5.7 µM

## N#Cc1cc([N+](=O)[O-])ccc1Oc1cccc(N)c1
Coxsackievirus B3
  IC50: 241 µM

## N#Cc1ccc(Oc2ccc([N+](=O)[O-])cc2C#N)cc1
Coxsackievirus B3
  IC50: 4.1 µM

## N#Cc1cc([N+](=O)[O-])ccc1Oc1cccc(Cl)c1
Coxsackievirus B3
  IC50: 4.9 µM

## N#Cc1cc([N+](=O)[O-])ccc1Oc1cc(Cl)cc(Cl)c1
Coxsackievirus B3
  IC50: > 81 µM

## N#Cc1cc([N+](=O)[O-])ccc1Oc1cccc(NC(N)=O)c1
Coxsackievirus B3
  IC50: > 335 µM

## N#Cc1cc([N+](=O)[O-])ccc1Oc1ccc(Br)c(Cl)c1
Coxsackievirus B3
  IC50: 6.7 µM

## CS(=O)(=O)c1ccc(Oc2ccc([N+](=O)[O-])cc2C#N)cc1
Coxsackievirus B3
  IC50: 174 µM

## N#Cc1cc([N+](=O)[O-])ccc1Oc1cc(Cl)ccc1Cl
Echovirus E9
  Activity: >323 µM
Echovirus E11
  Activity: >323 µM
Enterovirus D68
  Activity: >323 µM
Coxsackievirus B3
  IC50: 3.8 µM

## CN(C)c1cccc(Oc2ccc([N+](=O)[O-])cc2C#N)c1
Coxsackievirus B3
  IC50: 31 µM

## N#Cc1cc([N+](=O)[O-])ccc1Oc1ccc(C(=O)O)cc1
Coxsackievirus B3
  IC50: > 352 µM

## N#Cc1cc([N+](=O)[O-])ccc1Oc1ccc(Cl)cc1Cl
Coxsackievirus B3
  IC50: 13 µM

## Cc1ccccc1Oc1ccc([N+](=O)[O-])cc1C#N
Coxsackievirus B3
  IC50: 57 µM

## N#Cc1cc([N+](=O)[O-])ccc1Oc1cccc(C(=O)O)c1
Coxsackievirus B3
  IC50: > 352 µM

## N#Cc1ccc(Oc2ccc([N+](=O)[O-])cc2C#N)c(Cl)c1
Coxsackievirus B3
  IC50: 7.3 µM

## N#Cc1cc([N+](=O)[O-])ccc1Oc1ccc(C(N)=O)cc1
Coxsackievirus B3
  IC50: > 353 µM

## Cc1cc(C)cc(Oc2ccc([N+](=O)[O-])cc2C#N)c1
Coxsackievirus B3
  IC50: > 324 µM

## N#Cc1cc([N+](=O)[O-])ccc1Oc1c(Cl)cc(Cl)cc1Cl
Coxsackievirus B3
  IC50: 72 µM

## CC(C)(C)c1ccc(Oc2ccc([N+](=O)[O-])cc2C#N)cc1
Coxsackievirus B3
  IC50: > 338 µM

## N#Cc1cc([N+](=O)[O-])ccc1Oc1ccccc1
Coxsackievirus B2
  Activity: 17 µM
Echovirus E9
  Activity: >416 µM
Coxsackievirus B5
  Activity: 10 µM
Echovirus E11
  Activity: >416 µM
Coxsackievirus A24
  Activity: >240 µM
Coxsackievirus B6
  Activity: 19 µM
Coxsackievirus B4
  Activity: 26 µM
Enterovirus D68
  Activity: >416 µM
Coxsackievirus B3
  IC50: 8.7 µM
Coxsackievirus B1
  Activity: 6.9 µM

## N#Cc1cc([N+](=O)[O-])ccc1Oc1ccc(N)cc1
Coxsackievirus B3
  IC50: 106 µM

## N#Cc1cc([N+](=O)[O-])ccc1Oc1ccc(CO)cc1
Coxsackievirus B3
  IC50: 121 µM

## N#Cc1cccc(Oc2ccc([N+](=O)[O-])cc2C#N)c1
Coxsackievirus B3
  IC50: 7.4 µM
